Screens as filed in PubChem BioAssay.
pCIP destab: compounds decreasing mouse p/CIP protein stability. Q05BA5. F442A p/CIP-EGFP cells, EGFP fluorescence, 16 h. decrease of EGFP signal, % at 10 µM. 290,000 tested, 0.01% active. AID 1984;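 active = EGFP signal decrease of at least 30% at 10 µM or well 3 SD below plate mean, unless failing retest; inactive = the rest, including hits failing retest or dose response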
Hck-Nef inh: inhibitors of human Hck kinase activated by Nef. P08631. Recombinant Hck-YEEI plus Nef, Z-Lyte FRET kinase assay. inhibition, % at 20 µM. 220,000 tested, 0.68% active;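 active = Hck-Nef kinase inhibition above about 50%, limit read from the data; inactive = inhibition below that limit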;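 also: 0% = DMSO with Hck plus Nef and 100% = Hck alone without Nef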
Runt-CBFb FRET: Runt domain-CBFb interaction inhibition | Cerulean-Runt/Venus-CBFb FRET ratio 530/480, 1 h | 220,000 tested, 0.46% active | inhibition, % at 20 µM;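 active = inhibition over about 50% at 20 µM in the single-dose screen, limit read from the data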;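 also: 0% = DMSO wells and 100% = excess unlabeled CBFb competitor control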
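System: Cerulean-labeled Runt domain protein | Quantity: 100 nM of each labeled protein | Schedule: 1 h compound exposure, room temperature | Detection: Fluorescence energy transfer, 422 nm excitation, 530/480 nm emission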
Runt-SMMHC FRET: blocks binding of human RUNX1 Runt domain to CBFb-SMMHC; Q01196+Q13951; Cerulean-Runt/Venus-CBFb-SMMHC FRET ratio 530/480, 1 h; 220,000 tested, 0.74% active; inhibition, % at 20 µM;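 active = mean inhibition across duplicate retests at 20 µM reaching about 50%, limit read from the data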;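 also: 0% = DMSO wells and 100% = wells with excess untagged CBFb-SMMHC; inhibitors lower the FRET ratio by blocking Runt binding to CBFb-SMMHC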
RanGTP-Impb inh: disruptors of Ran-importin-beta complex formation – biochemical, FRET, CFP-Ran, YFP-importin-beta, homogeneous, primary screen; cell-free CFP-Ran/YFP-importin-beta FRET ratio; inhibition, % (test concentration not listed); 300,000 tested, 1.1% active; AID 2216;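 active = more than half of the replicate wells show a fall in the fluorescence ratio signal beyond about 16%, limit read from the data, passing the limit was not always enough; inconclusive = exactly half of the replicate wells pass the set limit; inactive = fewer than half of replicates pass the limit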;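 also: 0% = DMSO wells and 100% = Ran loaded with GDP instead of GTP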
Pemphigus Ab inh: blocks pemphigus antibody binding to human desmoglein-3 | P32926 | DSG3-coupled beads, scFv-anti-DSG3-GFP binding, flow cytometry; hits give low values | binding (percent of control), % at 10 µM | 310,000 tested, 0.48% active | AID 588358;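 active = binding more than 3 SD below its plate's average and above zero; inconclusive = below that plate limit but binding exactly zero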;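 also: hits lower antibody fragment binding to DSG3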
* = called active by the depositor; ? = inconclusive; / = no result shown. Compounds with a hit are over-represented: about 2.1% of the library has one in this group of screens.

SMILES	pCIP destab	Hck-Nef inh	Runt-CBFb FRET	Runt-SMMHC FRET	RanGTP-Impb inh	Pemphigus Ab inh
NS(=O)(=O)c1ccc(NC(=S)N2CCN(c3ccccc3Cl)CC2)cc1	-7	0	1	4	3	99
N#C/C(=C\c1ccc(O)c(O)c1)C(=O)Nc1cccc2ncccc12	4	/	/	/	93*	79
CC(C)[C@H]1COCCS(=O)(=O)N1Cc1cccc(Cl)c1	2	/	/	/	-1	105
CC(NC(=O)C(=O)N/N=C\c1cccc([N+](=O)[O-])c1)c1ccccc1 (configuration not stated)	3	11	0	-4	0	100
CCc1cc2c(CN(C)Cc3ccccc3F)cc(=O)oc2cc1O	-13	/	/	/	54*	100
CC(=O)c1ccc(NC(=O)CSc2ccsc2[N+](=O)[O-])cc1	-14	30	-5	-13	-5	69*
NC1=NC(c2ccc(Cl)cc2)C(C(=O)c2ccccc2)N1 (configuration not stated)	-6	13	-2	-1	2	107
O=C1NC(c2ccco2)Nc2sc3c(c21)CCN(Cc1ccccc1)C3 (configuration not stated)	-19	12	49	59*	/	112
O=C(CSc1nnc(NC(=O)c2cccc(Cl)c2)s1)NCC1CCCO1 (configuration not stated)	5	/	/	/	-1	102
O=C(Cc1cccc2ccccc12)N/N=C/c1ccc2cccc(O)c2n1	-4	30	4	1	-2	59*
Cc1cccn2c(=O)c(/C=C(\C#N)S(=O)(=O)c3ccccc3)c(Oc3ccc(Cl)cc3)nc12	-12	7	-37	-86	27*	121
O=C(CN1CCN(c2ccc(O)cc2)CC1)Nc1cc(S(=O)(=O)N2CCCCC2)ccc1Cl	0	61*	10	8	2	106
CCN(CC)C(=O)COc1ccc2c3c(c(=O)oc2c1C)CCCC3	10	/	/	/	-4	113
O=C(OCN1C(=O)c2ccccc2C1=O)c1cc(S(=O)(=O)N2CCOCC2)ccc1F	/	/	/	/	/	103
Cc1ccc(-n2sc3cc(F)ccc3c2=O)c(C)c1	/	/	/	/	/	63*
O=C(O)c1cc2ccc3ccccc3c2oc1=O	-5	9	28	97*	?	99
CCCn1c(=NC(C)=O)c(C#N)cc2c(=O)n3cccc(C)c3nc21	/	56*	/	/	/	/
O=S(=O)(NCCCCNS(=O)(=O)c1ccc(F)cc1)c1ccc(F)cc1	/	/	/	/	?	109
CCOC(=O)c1sc(-c2ccc(Cl)cc2Cl)nc1O	-12	-135	-61	84*	-37	111
CCC(CC)C1=NN2C(=N)/C(=C\c3cc(C)n(-c4cccc(C)c4)c3C)C(=O)N=C2S1	-9	6	-2	-25	-4	72*
COc1cc(/C=C/C=C2/CC/C(=C/C=C/c3ccc(O)c(OC)c3)C2=O)ccc1O	/	/	/	/	/	36*
CC1=C(C(=O)Nc2ccccc2C(=O)NCCCOC(C)C)SCCO1	2	/	/	/	-4	90
COc1ccc(NC(=O)CN(c2ccc(OC)cc2)S(=O)(=O)c2c(C)nn(C)c2C)cc1	-10	/	/	/	5	-9.2*
COc1ccc(NC(=O)CSc2nc3c(cc2C#N)CN(C)CC3)cc1	-10	/	10	6	-1	99
CCOc1ccc(S(=O)(=O)N2CCN(C(=O)CCOc3ccccc3C)CC2)cc1	/	/	/	/	-2	97
SMILES	pCIP destab	Hck-Nef inh	Runt-CBFb FRET	Runt-SMMHC FRET	RanGTP-Impb inh	Pemphigus Ab inh
C[C@H](CO)N1C[C@H](C)[C@@H](CN(C)Cc2ccccc2)Oc2c(NS(=O)(=O)c3cn(C)cn3)cccc2C1=O	/	/	/	/	/	104
Cn1c(/C=C/c2ccc(Cl)cc2)nc2ccccc2c1=O	0	/	/	/	20*	117
O=C(Cn1cnc2ccccc21)N/N=C/c1cccs1	1	1	2	-4	-3	99
CC(C)c1ccc(NC(=O)C(c2ccc3c(c2)OCO3)N2CCCCC2)cc1 (configuration not stated)	-10	2	-2	3	1	103
O=C(Nc1cccc(Cl)c1)c1cc(N=Nc2ccc([N+](=O)[O-])cc2Cl)ccc1O	-14	83*	-4	-14	-1	102
COc1cccc(CC2(CO)CCN(S(=O)(=O)N(C)C)CC2)c1	4	7	0	-5	18*	116
CCOC(=O)CN(C(=O)CNC(=O)c1ccco1)C(C(=O)NC1CCCCC1)c1cccnc1 (configuration not stated)	1	/	/	/	-3	104
COc1ccc(CN(CC(=O)NCc2ccc(F)cc2)C(=O)CCC(=O)Nc2ccccn2)cc1	40	/	/	/	2	101
Cc1csc(=O)n1CCC(=O)N(C)Cc1c(F)cccc1Cl	/	/	/	/	/	117
CCCCCCNC(=O)c1cc(S(=O)(=O)N2CCc3ccccc32)ccc1F	3	/	/	/	-1	87*
COC(=O)C1=CN(C(C)C)C=C(C(=O)OC)C1c1cc(Br)c(OC)c(OC)c1	11	61*	114*	75*	59*	102
CCOC(=O)c1cc2c(=O)n3ccccc3nc2n(Cc2ccccc2)c1=N	0	28	18	63*	188*	102
Cc1noc(C)c1S(=O)(=O)N(C)C[C@H]1Oc2c(NS(=O)(=O)c3cn(C)cn3)cccc2C(=O)N([C@H](C)CO)C[C@@H]1C	/	/	/	/	/	114
N#C/C(=C\c1ccc(-c2ccc([N+](=O)[O-])cc2)o1)C(=O)Nc1nc(-c2cccs2)cs1	-5	67*	-5	-12	-3	75
CCOC(=O)c1cccnc1SCc1cc(=O)n2ccccc2n1	-3	-2	-2	0	7	98
O=c1c2cc(-c3ccccc3)sc2ncn1-n1cccc1	-13	2	1	-2	3	82*
O=c1cc(CN2CCc3ccccc32)c2ccc(O)cc2o1	14	27	15	24	43*	107
COc1ccc(OCC2c3cc(OC)c(OC)cc3CCN2C(=O)C(C)C)cc1 (configuration not stated)	-1	31	0	4	2	112
CCC[n+]1c2ccccc2cc2ccccc21	-7	/	/	/	155*	90
Cc1cc(C(=O)O)ccc1-c1ccc(CO)o1	26	-18	7	2	2	/
CN1\C(=C/C=C/C=C/C=[N+](C)C)C(C)(C)c2ccccc21	-49	37	-1	-41	8	66*
O=C(Nc1ccccc1C(=O)O)c1ccc2c(c1)C(=O)N(c1cccc([N+](=O)[O-])c1)C2=O	11	/	/	/	1	103
COC(=O)c1ccccc1NC(=O)NC1CCN(Cc2ccccc2)CC1	-16	0	91*	-3	-1	100
